{
  "source": "ChEMBL document CHEMBL1177744",
  "about": "“An efficient and economical MTT assay for determining the antioxidant activity of plant natural product extracts and pure compounds” (J Nat Prod, 2010)",
  "note": "Several values for one entry are separate records, joined by “and”; a condition that tells them apart may be missing. Equal entries are not always repeated.",
  "data": [
    {"assay": "Antioxidant activity assessed as formazan formation induced absorbance changes at 25 ppm at 570 nm at 37 degC for 6 hrs by MTT assay", "format": "functional", "method_in_brief": "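Cell-free redox assay: MTT in water (190 µL) vortexed 1 min with sample (10 µL) in DMSO in a capped 2 mL glass vial. DMSO (200 µL) then added to give 50:50 water-DMSO, and the mixture vortexed again. Incubated 6 h at 37 °C, then 200 µL read at 570 nm for formazan. Triplicates, experiment repeated 10 times, mean absorbance reported.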", "values": [
      {"compound": "COc1ccc(-c2cc(=O)c3ccccc3o2)cc1", "deltaA": 0.24},
      {"compound": "COc1ccc(-c2cc(=O)c3ccc(OC)cc3o2)cc1", "deltaA": 0.17},
      {"compound": "O=C(O[C@@H]1Cc2c(O)cc(O)cc2O[C@@H]1c1ccc(O)c(O)c1)c1cc(O)c(O)c(O)c1", "deltaA": 1.18},
      {"compound": "CCCCC/C=C\\C/C=C\\CCCCCCCC(=O)O", "deltaA": 0.68},
      {"compound": "O=C(O)CCc1ccc(O)cc1", "deltaA": 0.17},
      {"compound": "Oc1cc(O)c2c(c1)O[C@@H](c1cc(O)c(O)c(O)c1)[C@H](O)C2", "deltaA": 0.99},
      {"compound": "Oc1cccc(O)c1O", "deltaA": 0.86},
      {"compound": "CCCCCCCCCCCCCCCCCCCCC(=O)O", "deltaA": 0.22},
      {"compound": "CCCCCCCCCCC(=O)O", "deltaA": 0.19},
      {"compound": "Oc1cc(O)c2c(c1)O[C@H](c1ccc(O)c(O)c1)[C@@H](O)C2", "deltaA": 0.88},
      {"compound": "CCCC/C=C\\CCCCCCCCC(=O)O", "deltaA": 0.19},
      {"compound": "O=C(O)c1ccc(O)cc1", "deltaA": 0.13},
      {"compound": "O=C(O)/C=C/c1ccc(O)cc1", "deltaA": 0.15},
      {"compound": "COc1ccc(-c2cc(=O)c3ccc(O)cc3o2)cc1", "deltaA": 0.23},
      {"compound": "C[C@H]1O[C@@H](OC[C@@H]2O[C@H](Oc3cc4c(O)cc(O)cc4[o+]c3-c3ccc(O)c(O)c3)[C@@H](O[C@@H]3O[C@H](CO)[C@@H](O)[C@H](O)[C@H]3O)[C@H](O)[C@H]2O)[C@@H](O)[C@@H](O)[C@@H]1O", "deltaA": 0.28},
      {"compound": "Cc1c(C)c2c(c(C)c1O)CC[C@@](C)(CCC[C@H](C)CCC[C@H](C)CCCC(C)C)O2", "deltaA": 0.56},
      {"compound": "CCCCCCCCCCCCCCCCCCCCCCC(=O)O", "deltaA": 0.27},
      {"compound": "O=c1c(-c2ccc(O)cc2)coc2cc(O)cc(O)c12", "deltaA": 0.29},
      {"compound": "CCCCCCCCCCCCCCCCCC(=O)O", "deltaA": 0.47},
      {"compound": "O=c1cc(-c2ccc(O)c(O)c2)oc2cc(O)cc(O)c12", "deltaA": 0.66},
      {"compound": "CCCCCCCCCC(=O)O", "deltaA": 0.51},
      {"compound": "O=c1cc(-c2ccccc2)oc2cc(O)cc(O)c12", "deltaA": 0.3},
      {"compound": "CCCCCCCC/C=C\\CCCCCCCCCCCCCC(=O)O", "deltaA": 0.89},
      {"compound": "COc1ccc(-c2cc(=O)c3c(O)cc(O)cc3o2)cc1", "deltaA": 0.26},
      {"compound": "O=C(O)C1=C/C(=C\\C=[N+]2/c3cc(O)c(O[C@@H]4O[C@H](CO)[C@@H](O)[C@H](O)[C@H]4O)cc3C[C@H]2C(=O)[O-])C[C@@H](C(=O)O)N1", "deltaA": 0.6},
      {"compound": "COc1cc(/C=C/C(O)=C/C(=O)/C=C/c2ccc(O)cc2)ccc1O", "deltaA": 0.61},
      {"compound": "O=C(O)/C=C/c1ccc(O)c(O)c1", "deltaA": 0.69},
      {"compound": "CC12CCC(CC1=O)C2(C)C", "note": "(centres undefined)", "deltaA": 0.24},
      {"compound": "CCCCCCCCCCCCCCCCCCC(=O)O", "deltaA": 0.53},
      {"compound": "C[C@H]1O[C@@H](Oc2cc3c(O)cc(O)cc3[o+]c2-c2ccc(O)c(O)c2)[C@@H](O[C@@H]2O[C@H](CO)[C@@H](O)[C@H](O)[C@H]2O)[C@@H](O)[C@@H]1O", "deltaA": 0.17},
      {"compound": "COC(=O)/C=C/C(C)=C\\C=C\\C(C)=C\\C=C\\C=C(C)\\C=C\\C=C(C)\\C=C\\C(=O)O", "deltaA": 0.61},
      {"compound": "CCCCCCCCCCCC(=O)O", "deltaA": 0.19},
      {"compound": "COc1cc(C(=O)O)ccc1O", "deltaA": 0.19},
      {"compound": "C[C@H]1[C@H](C)CC[C@]2(C(=O)O)CC[C@]3(C)C(=CC[C@@H]4[C@@]5(C)CC[C@H](O)C(C)(C)[C@@H]5CC[C@]43C)[C@H]12", "deltaA": 0.43},
      {"compound": "CCCCCCCCC(=O)O", "deltaA": 0.16},
      {"compound": "COc1ccc2ccc(=O)oc2c1", "deltaA": 0.18},
      {"compound": "Cc1cc(C(C)(C)C)c(O)c(C(C)(C)C)c1", "deltaA": 0.51},
      {"compound": "Cc1cccc(O)c1O", "deltaA": 0.86},
      {"compound": "O=C(/C=C/c1ccc(O)c(O)c1)O[C@@H]1C[C@](O)(C(=O)O)C[C@@H](O)[C@H]1O", "deltaA": 0.72},
      {"compound": "CCCCCCCCCCCCC(=O)O", "deltaA": 0.47},
      {"compound": "CCCCCCCC(=O)O", "deltaA": 0.17},
      {"compound": "O=c1c(O)c(-c2ccc(O)c(O)c2)oc2cc(O)cc(O)c12", "deltaA": "0.75 and 0.3"},
      {"compound": "COc1cc(/C=C/C(=O)O)ccc1O", "deltaA": 0.29},
      {"compound": "O=c1cc(-c2ccc(O)cc2)oc2cc(O)cc(O)c12", "deltaA": 0.14},
      {"compound": "COc1cc(/C=C/C(=O)CC(=O)/C=C/c2ccc(O)c(OC)c2)ccc1O", "deltaA": 0.85},
      {"compound": "CC(C)CCC[C@@H](C)[C@H]1CC[C@H]2[C@@H]3CC=C4C[C@@H](O[C@@H]5O[C@H](CO)[C@@H](O)[C@H](O)[C@H]5O)CC[C@]4(C)[C@H]3CC[C@]12C", "deltaA": 0.3},
      {"compound": "CC(C)(C)c1cc(O)ccc1O", "deltaA": 0.51},
      {"compound": "COc1cc(O)c2c(=O)c(OC)c(-c3ccc(OC)c(OC)c3)oc2c1", "deltaA": 0.23},
      {"compound": "Oc1cc(O)c2c(c1)O[C@@H](c1ccc(O)c(O)c1)[C@H](O)C2", "deltaA": 0.53},
      {"compound": "O=c1c(-c2ccc(O)cc2)coc2cc(O)ccc12", "deltaA": 0.48},
      {"compound": "CCCCCCCCCCCCCCCCCCCC(=O)O", "deltaA": 0.25},
      {"compound": "C[C@@H]1O[C@@H](Oc2c(-c3ccc(O)c(O)c3)oc3cc(O)cc(O)c3c2=O)[C@H](O)[C@H](O)[C@H]1O", "deltaA": 0.3},
      {"compound": "O=C(O)CC(=O)OC[C@@H]1O[C@H](Oc2cc3c(O)cc(O)cc3[o+]c2-c2ccc(O)c(O)c2)[C@@H](O)[C@H](O)[C@H]1O", "deltaA": 0.2},
      {"compound": "CC/C=C\\C/C=C\\C/C=C\\CCCCCCCC(=O)OC", "deltaA": 0.25},
      {"compound": "Oc1cc(O)c2c(c1)O[C@H](c1ccc(O)c(O)c1)[C@H](O)C2", "deltaA": 0.17},
      {"compound": "CCCCCCCCCCCCCCCCCCCCCC(=O)O", "deltaA": 0.25},
      {"compound": "O=C(O)/C=C/c1ccc2c(c1)OCO2", "deltaA": 0.19},
      {"compound": "CCCCCC/C=C\\CCCC(=O)O", "deltaA": 0.17},
      {"compound": "CCCCCCCCCCCCCC(=O)O", "deltaA": 0.58},
      {"compound": "O=c1c(-c2ccc(O)cc2)coc2cc(O[C@@H]3O[C@H](CO)[C@@H](O)[C@H](O)[C@H]3O)cc(O)c12", "deltaA": 0.33},
      {"compound": "O=c1cc(-c2ccccc2)oc2c(O)c(O)ccc12", "deltaA": 0.49},
      {"compound": "Oc1cc(O)c2c(c1)OC(c1ccc(O)c(O)c1)C(O)C2", "note": "(racemic)", "deltaA": 1.18},
      {"compound": "COc1ccccc1-c1cc(=O)c2c(OC)cccc2o1", "deltaA": 0.27},
      {"compound": "CCCCCCCCCCCCCCCCCCCCCCCC(=O)O", "deltaA": 0.16},
      {"compound": "O=C(/C=C/c1ccc(O)cc1)CC(=O)/C=C/c1ccc(O)cc1", "deltaA": 0.37},
      {"compound": "CC1=C(/C=C/C(C)=C/C=C/C(C)=C/C=C/C=C(C)/C=C/C=C(C)/C=C/C2=C(C)CCCC2(C)C)C(C)(C)CCC1", "deltaA": 0.32},
      {"compound": "COc1ccc(-c2coc3cc(O)cc(O)c3c2=O)cc1", "deltaA": 0.37},
      {"compound": "O=C(O[C@@H]1Cc2c(O)cc(O)cc2O[C@H]1c1cc(O)c(O)c(O)c1)c1cc(O)c(O)c(O)c1", "deltaA": 0.92},
      {"compound": "CCCCCCCCCCCCCCCCC(=O)O", "deltaA": 0.91},
      {"compound": "CC(C)CCC[C@@H](C)[C@H]1CC[C@H]2[C@@H]3CC=C4C[C@@H](O)CC[C@]4(C)[C@H]3CC[C@]12C", "deltaA": 0.22},
      {"compound": "O=C1O[C@H]([C@@H](O)CO)C(O)=C1O", "deltaA": 0.5},
      {"compound": "COc1ccc(-c2coc3cc(O)ccc3c2=O)cc1", "deltaA": 0.2},
      {"compound": "CCCCCCCC/C=C\\CCCCCCCCCCCC(=O)O", "deltaA": 0.68},
      {"compound": "CC(C)=CCC/C(C)=C/C=C/C(C)=C/C=C/C(C)=C/C=C/C=C(C)/C=C/C=C(C)/C=C/C=C(\\C)CCC=C(C)C", "deltaA": 0.59}
    ]}
  ]
}
